According to ChEMBL document CHEMBL3352599, “Radiosynthesis and biological evaluation of a novel enoyl-ACP reductase inhibitor for Staphylococcus aureus” (Eur J Med Chem, 2014):
≈ marks a conversion by molar mass, not a printed value.

How the values were obtained:
[1] = Bioavailability in Swiss Webster mouse at 40 mg/kg, sc by LC/MS/MS analysis; type: ADME, organism-based; settings: in vivo
In short: (§1)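 Healthy Swiss Webster mice received a single dose, either 10 mg/kg iv or 40 mg/kg sc. Blood was drawn at 5, 15 and 30 min and 1, 2, 4, 7 and 24 h (n = 3). Each mouse gave two consecutive samples, retro-orbital then cardiac puncture, into EDTA. Plasma was deproteinized with acetonitrile and analysed by LC-MS/MS. Parameters came from noncompartmental analysis. sc bioavailability was calculated after dose normalization.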

[2] = Cmax in Swiss Webster mouse at 10 mg/kg, iv by LC/MS/MS analysis; type: ADME, organism-based; set-up: dose 10 mg/kg, route intravenous; settings: in vivo; in short: as §1
Mus musculus [3] = experiment: Apparent volume of distribution in Swiss Webster mouse at 10 mg/kg, iv by LC/MS/MS analysis; type: ADME, organism-based; set-up: dose 10 mg/kg, route intravenous; settings: in vivo; in short: as §1
[4] = Mean residence time in Swiss Webster mouse at 40 mg/kg, sc by LC/MS/MS analysis; type: ADME, organism-based; set-up: dose 40 mg/kg, route subcutaneous; settings: in vivo; in short: as §1
[5] = AUC (0 to infinity) in Swiss Webster mouse at 40 mg/kg, sc by LC/MS/MS analysis; type: ADME, organism-based; set-up: time infinity, dose 40 mg/kg, route subcutaneous; settings: plasma; in short: as §1
[6] = AUC (0 to infinity) in Swiss Webster mouse at 10 mg/kg, iv by LC/MS/MS analysis; type: ADME, organism-based; set-up: time infinity, dose 10 mg/kg, route intravenous; settings: plasma; in short: as §1
Staphylococcus aureus [7] = experiment: Antibacterial activity against Staphylococcus aureus; type: functional
Staphylococcus aureus [8] = experiment: Antibacterial activity against methicillin-resistant Staphylococcus aureus BAA1762 infected in Swiss Webster systemic infection model assessed as survival rate at 100 mg/kg, sc administered 1 hr post infection on day 0, day 1 and 2 with 24 hrs dosing interval and measured for additional 4 days (reference value: 0%); type: functional; settings: route subcutaneous
In short: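 Mice made neutropenic with ip cyclophosphamide (150 mg/kg day −4, 100 mg/kg day −1). MRSA grown in Mueller Hinton broth at 37 °C to mid-log, washed and diluted in BHI, then given ip at 2×10^7 cells. Compound in ethanol/PEG-400/saline (40/20/40) given sc once daily for 3 days. Vehicle-treated infected controls. Survival checked twice daily for 7 days.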

Staphylococcus aureus [9] = experiment: Antibacterial activity against methicillin-resistant Staphylococcus aureus BAA1762 infected in Swiss Webster thigh infection model assessed as remaining bacterial burden at 100 mg/kg, sc administered 1 hr post challenge (reference value: 9 log10 CFU); settings: route subcutaneous
[10] = Cmax in Swiss Webster mouse at 40 mg/kg, sc by LC/MS/MS analysis; type: ADME, organism-based; set-up: dose 40 mg/kg, route subcutaneous; settings: in vivo; in short: as §1
[11] = Mean residence time in Swiss Webster mouse at 10 mg/kg, iv by LC/MS/MS analysis; type: ADME, organism-based; set-up: dose 10 mg/kg, route intravenous; settings: in vivo; in short: as §1
[12] = Half life in Swiss Webster mouse at 10 mg/kg, iv by LC/MS/MS analysis; type: ADME, organism-based; set-up: dose 10 mg/kg, route intravenous; settings: in vivo; in short: as §1
[13] = Tmax in Swiss Webster mouse at 10 mg/kg, iv by LC/MS/MS analysis; type: ADME, organism-based; set-up: dose 10 mg/kg, route intravenous; settings: in vivo; in short: as §1
[14] = Ratio of AUC for Swiss Webster mouse at 40 mg/kg, sc to MIC for methicillin-resistant Staphylococcus aureus BAA1762; settings: route subcutaneous
In short: (§2)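 Healthy Swiss Webster mice were given a single dose, iv at 10 mg/kg or sc at 40 mg/kg. Blood was taken at 5, 15 and 30 min and 1, 2, 4, 7 and 24 h (n = 3), with EDTA as anticoagulant. Plasma was protein-precipitated with acetonitrile and analysed by LC-MS/MS. AUC0-∞ (h*μg/mL) came from noncompartmental analysis and was divided by MIC (μg/mL).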

[15] = Half life in Swiss Webster mouse at 40 mg/kg, sc by LC/MS/MS analysis; type: ADME, organism-based; set-up: dose 40 mg/kg, route subcutaneous; settings: in vivo; in short: as §1
[16] = Clearance at steady state in Swiss Webster mouse at 10 mg/kg, iv by LC/MS/MS analysis; type: ADME, organism-based; set-up: dose 10 mg/kg, route intravenous; settings: in vivo; in short: as §1
[17] = Ratio of AUC for Swiss Webster mouse at 10 mg/kg, iv to MIC for methicillin-resistant Staphylococcus aureus BAA1762; in short: as §2
Staphylococcus aureus [18] = experiment: Antibacterial activity against methicillin-resistant Staphylococcus aureus BAA1762 infected in Swiss Webster thigh infection model assessed as remaining bacterial burden at 40 mg/kg, sc administered 1 hr post challenge (reference value: 9 log10 CFU); settings: route subcutaneous
Mus musculus [19] = experiment: Volume of distribution at steady state in Swiss Webster mouse at 10 mg/kg, iv by LC/MS/MS analysis; type: ADME, organism-based; set-up: dose 10 mg/kg, route intravenous; settings: in vivo; in short: as §1

Q: Which bioavailability [1] does the source give for `CCCCCCc1ccc(Oc2ccccc2C#N)c(O)c1` here?
A: Its bioavailability is 69%.

Q: And the Cmax [2]?
A: The Cmax was 840 ng/mL.

Q: What about the Vz (Mus musculus [3]) of the same compound?
A: The Vz was 704.1 mL.

Q: And the MRT [4]?
A: The MRT was 6.47 h.

Q: And the AUC(0-inf) [5]?
A: Its AUC(0-inf) is 1770 ng·h/mL.

Q: And the AUC(0-inf) [6]?
A: Its AUC(0-inf) is 640 ng·h/mL.

Q: What about the MIC (Staphylococcus aureus [7]) of the same compound?
A: Its MIC is 0.5 µg/mL (≈ 1.69 µM).

Q: And the survival at 100 mg/kg (Staphylococcus aureus [8])?
A: Its survival at 100 mg/kg is 50%.

Q: And the “log10 CFU” value (Staphylococcus aureus [9])?
A: Its value is 6.

Q: And the Cmax [10]?
A: Its Cmax is 280 ng/mL.

Q: What about the MRT [11] of the same compound?
A: Its MRT is 0.65 h.

Q: And the half-life [12]?
A: The half-life was 1.01 h.

Q: And the Tmax [13]?
A: The Tmax was 4.8 min.

Q: And the RatioAUC/MIC [14]?
A: The RatioAUC/MIC was 3.54.

Q: And the half-life [15]?
A: The half-life was 6.17 h.

Q: What about the clearance [16] of the same compound?
A: Its clearance is 7.31 mL/min.

Q: And the RatioAUC/MIC [17]?
A: Its RatioAUC/MIC is 1.28.

Q: What about the “log10 CFU” value (Staphylococcus aureus [18]) of the same compound?
A: The value was 7.

Q: What about the Vdss (Mus musculus [19]) of the same compound?
A: Its Vdss is 475.6 mL.
